Source: ChEMBL document CHEMBL2016433 (Bioorg Med Chem, 2012)
Calls of active or inactive are those of the source.

What was measured:
HT-29 [1] = experiment: Cytotoxicity against human HT-29 cells assessed as cell viability after 48 hrs; assay type: functional, cell-based; conditions: HT-29, 48 h
Method in brief: (§1)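 HT-29, HepG2 and MCF7 cells were treated in wells with increasing concentrations for 48 h at 37 °C, 5% CO₂. Total cell count was taken by haemocytometer. IC50 is the concentration inhibiting total count by 50%, from a best-fit curve of the value versus log concentration.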

HepG2 [2] = experiment: Cytotoxicity against human HepG2 cells assessed as compound concentration causing 30% reduction in formazan product formation after 48 hrs by MTS assay; assay type: functional; conditions: HepG2, 48 h
Method in brief: (§2)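 HT-29, HepG2 and MCF7 cells were exposed to increasing concentrations for 48 h. MTS reagent was then added directly to the wells, incubated a further 4 h, and absorbance read at 490 nm. MAIC30 is the concentration reducing formazan formation by 30%, from a best-fit curve versus log concentration.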

THP-1 [3] = experiment: Cytotoxicity against human THP1 cells after 24 hrs by trypan blue exclusion assay; assay type: functional
HT-29 [4] = experiment: Cytotoxicity against human HT-29 cells assessed as compound concentration causing 30% reduction in formazan product formation after 48 hrs by MTS assay; assay type: functional; conditions: HT-29, 48 h; method in brief: as §2
MCF7 [5] = experiment: Cytotoxicity against human MCF7 cells assessed as compound concentration causing 30% reduction in formazan product formation after 48 hrs by MTS assay; assay type: functional; conditions: MCF7, 48 h; method in brief: as §2
U-937 [6] = experiment: Cytotoxicity against human U937 cells assessed as induction of cell death at 1 to 100 microM after 24 hrs by trypan blue exclusion method; assay type: functional, cell-based
HepG2 [7] = experiment: Cytotoxicity against human HepG2 cells assessed as cell viability after 48 hrs; assay type: functional, cell-based; conditions: HepG2, 48 h; method in brief: as §1
THP-1 [8] = experiment: Induction of apoptosis in human THP1 cells after 24 hrs by acridine orange staining based fluorescence microscopy; assay type: functional
Method in brief: (§3)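 HeLa, MOLT-3 and THP-1 cells were treated with increasing concentrations for 24 h, then stained with acridine orange and more than 600 cells scored by fluorescence microscopy for condensed or fragmented nuclei. AC30 is the concentration giving 30% apoptotic cells, from a best-fit curve versus log concentration.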

U-937 [9] = experiment: Induction of apoptosis in human U937 cells at 100 uM after 24 hrs by acridine orange staining based microscopy; assay type: functional, cell-based
Method in brief: (§4)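 U937 cells were treated for 24 h at 37 °C with 1–100 µM compound or vehicle, then stained with acridine orange. Over 600 cells were scored by fluorescence microscopy; apoptosis was defined as uniformly stained nuclei with chromatin condensation or nuclear fragmentation. Mean and SD of at least three determinations.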

HeLa [10] = experiment: Induction of apoptosis in human HeLa cells after 24 hrs by acridine orange staining based fluorescence microscopy; assay type: functional; method in brief: as §3
HT-29 [11] = experiment: Cytotoxicity against human HT-29 cells after 48 hrs by trypan blue exclusion assay; assay type: functional
Method in brief: (§5)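 Adherent HT-29, HepG2 and MCF7 cells were seeded in 96 wells with increasing concentrations and incubated 48 h at 37 °C, 5% CO₂. Trypan blue exclusion was done directly in the culture wells. CC30 is the concentration giving 30% cytotoxicity, from a best-fit curve versus log concentration.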

U-937 [12] = experiment: Induction of apoptosis in human U937 cells expressing pMEP assessed as expression of Bcl-2 protein at 1 to 100 uM by acridine orange based microscopy; assay type: functional, cell-based
Method in brief: (§6)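 U937 stable transfectants carrying murine bcl-2 (U937mBCL2) or empty pMEP vector were kept in medium with hygromycin B 50 µg/mL. They were treated for 24 h with compound or DMSO. Apoptotic nuclei were scored by fluorescence microscopy after acridine orange staining; mean and SD of three determinations.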

MCF7 [13] = experiment: Cytotoxicity against human MCF7 cells assessed as cell viability after 48 hrs; assay type: functional, cell-based; conditions: MCF7, 48 h; method in brief: as §1
MOLT-3 [14] = experiment: Cytotoxicity against human MOLT3 cells after 24 hrs by trypan blue exclusion assay; assay type: functional
MOLT-3 [15] = experiment: Cytotoxicity against human MOLT3 cells assessed as cell viability after 24 hrs; assay type: functional, cell-based; conditions: MOLT-3, 24 h
U-937 [16] = experiment: Induction of apoptosis in human U937 cells expressing mouse Bcl-2 gene assessed as expression of Bcl-2 protein at 1 to 100 uM by acridine orange based microscopy; assay type: functional, cell-based; method in brief: as §6
MOLT-3 [17] = experiment: Induction of apoptosis in human MOLT3 cells after 24 hrs by acridine orange staining based fluorescence microscopy; assay type: functional; method in brief: as §3
THP-1 [18] = experiment: Cytotoxicity against human THP1 cells assessed as cell viability after 24 hrs; assay type: functional, cell-based; conditions: THP-1, 24 h
HeLa [19] = experiment: Cytotoxicity against human HeLa cells assessed as cell viability after 24 hrs; assay type: functional, cell-based
Method in brief: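 MOLT-3, THP-1 and HeLa cells were treated with increasing concentrations for 24 h at 37 °C, 5% CO₂. Total cells were counted by haemocytometer with trypan blue. IC50 is the concentration cutting total cell count by 50%, taken from a best-fit curve of the value versus log concentration.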

HeLa [20] = experiment: Cytotoxicity against human HeLa cells after 24 hrs by trypan blue exclusion assay; assay type: functional
Method in brief: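 MOLT-3, THP-1 or HeLa cells were grown in RPMI 1640 with 5–10% FBS; for THP-1 the medium also held 10 mM HEPES, 1 mM pyruvate and 4.5 g/L glucose. Cells were seeded in 96 wells with increasing compound concentrations and incubated 24 h at 37 °C, 5% CO₂. CC30 is the concentration giving 30% trypan blue-positive cells, taken from a best-fit curve of y versus log x.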

HepG2 [21] = experiment: Cytotoxicity against human HepG2 cells after 48 hrs by trypan blue exclusion assay; assay type: functional; method in brief: as §5
MCF7 [22] = experiment: Cytotoxicity against human MCF7 cells after 48 hrs by trypan blue exclusion assay; assay type: functional; method in brief: as §5
U-937 [23] = experiment: Induction of apoptosis in human U937 cells after 24 hrs by acridine orange staining based microscopy; assay type: functional, cell-based; method in brief: as §4
U-937 [24] = experiment: Induction of cell death in human U937 cells assessed at 1 to 100 microM after 24 hrs by trypan blue exclusion method relative to untreated control; assay type: functional
Method in brief: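 U937 cells (5×10^4 per well) exposed for 24 h at 37 °C, 5% CO₂ to 1 in 10 serial dilutions from 1 to 100 µM in RPMI-1640 with 5% FBS. Compounds came from 20 mM stocks in DMSO or medium. Controls got vehicle at equal amounts. Membrane-permeable cells were counted by trypan blue exclusion in a haemocytometer and expressed as percent. Mean and standard deviation from at least three determinations.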

U-937 [25] = experiment: Cytostatic against human U937 cells assessed as reduction in absolute number of total cells after 24 hrs by haemocytometry; assay type: functional, cell-based
Method in brief: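 U937 cells, 5×10^4 per well in RPMI-1640 with 5% FBS, 2 mM L-glutamine and penicillin-streptomycin, were exposed to 1 in 10 serial dilutions from 100 µM to 1 µM (stocks 20 mM in DMSO or medium), or to vehicle, for 24 h at 37 °C in CO₂. Total cells were counted by haemocytometer; mean and SD of at least three determinations.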

PBMC [26] = experiment: Induction of apoptosis in human PBMC cells assessed as hypodiploid nuclei at 50 uM after 48 hrs by propidium iodide based flow cytometry analysis (reference value: 4.7 %); assay type: cell-based
PBMC [27] = experiment: Induction of apoptosis in human PBMC cells assessed as hypodiploid nuclei at 100 uM after 48 hrs by propidium iodide based flow cytometry analysis (reference value: 4.7 %); assay type: cell-based
U-937 [28] = experiment: Induction of apoptosis in human U937 cells assessed as hypodiploid nuclei after 24 hrs by propidium iodide based flow cytometry analysis; assay type: functional, cell-based
U-937 [29] = experiment: Induction of apoptosis in human U937 cells assessed as hypodiploid nuclei at 1 uM after 24 hrs by propidium iodide based flow cytometry analysis (reference value: 3.2%); assay type: functional
U-937 [30] = experiment: Induction of apoptosis in human U937 cells assessed as hypodiploid nuclei at 10 uM after 24 hrs by propidium iodide based flow cytometry analysis (reference value: 3.2%); assay type: functional
PBMC [31] = experiment: Induction of apoptosis in human PBMC cells assessed as hypodiploid nuclei at 10 uM after 48 hrs by propidium iodide based flow cytometry analysis (reference value: 4.7 %); assay type: cell-based
U-937 [32] = experiment: Induction of apoptosis in human U937 cells assessed as hypodiploid nuclei at 100 uM after 24 hrs by propidium iodide based flow cytometry analysis (reference value: 3.2%); assay type: functional
PBMC [33] = experiment: Induction of apoptosis in human PBMC cells assessed as hypodiploid nuclei after 24 hrs by propidium iodide based flow cytometry analysis; assay type: cell-based
U-937 [34] = experiment: Induction of apoptosis in human U937 cells assessed as hypodiploid nuclei at 50 uM after 24 hrs by propidium iodide based flow cytometry analysis (reference value: 3.2%); assay type: functional
PBMC [35] = experiment: Induction of apoptosis in human PBMC cells assessed as hypodiploid nuclei at 1 uM after 48 hrs by propidium iodide based flow cytometry analysis (reference value: 4.7 %); assay type: cell-based

Compound	IC50 (HT-29 [1]) [µM]	IC30 (HepG2 [2]) [µM]	CC30 (THP-1 [3]) [µM]	IC30 (HT-29 [4]) [µM]	IC30 (MCF7 [5]) [µM]	Activity (U-937 [6])	IC50 (HepG2 [7]) [µM]	AC30 (THP-1 [8]) [µM]	Activity (U-937 [9])	CC30 (HT-29 [11]) [µM]	IC50 (MCF7 [13]) [µM]	CC30 (MOLT-3 [14]) [µM]	IC50 (MOLT-3 [15]) [µM]	AC30 (MOLT-3 [17]) [µM]	IC50 (THP-1 [18]) [µM]	CC30 (HepG2 [21]) [µM]	CC30 (MCF7 [22]) [µM]	Activity (U-937 [23])	Activity (U-937 [24]) [%]	Activity (U-937 [25])	other results
CC(=O)OC[C@H]1O[C@@H](SSCc2ccc(CSS[C@@H]3O[C@H](COC(C)=O)[C@H](OC(C)=O)[C@H](OC(C)=O)[C@H]3OC(C)=O)cc2)[C@H](OC(C)=O)[C@@H](OC(C)=O)[C@H]1OC(C)=O	63	30	93	23	63	Active	51	88	Active	61	38	29	> 100	24	> 100	98	69				AC30 (HeLa [10]): 62 µM; Activity (U-937 [12]): Active; Activity (U-937 [16]): inactive; IC50 (HeLa [19]): > 100 µM; CC30 (HeLa [20]): >100 µM
Cc1c(CSS[C@@H]2O[C@H](CO)[C@@H](O)[C@H](O)[C@H]2O)c(C)c(CSS[C@@H]2O[C@H](CO)[C@@H](O)[C@H](O)[C@H]2O)c(C)c1CSS[C@@H]1O[C@H](CO)[C@@H](O)[C@H](O)[C@H]1O						Active												inactive	25		
CC(=O)OC[C@H]1O[C@@H](SSCc2cc(CSS[C@@H]3O[C@H](COC(C)=O)[C@@H](OC(C)=O)[C@H](OC(C)=O)[C@H]3OC(C)=O)cc(CSS[C@@H]3O[C@H](COC(C)=O)[C@@H](OC(C)=O)[C@H](OC(C)=O)[C@H]3OC(C)=O)c2)[C@H](OC(C)=O)[C@@H](OC(C)=O)[C@@H]1OC(C)=O						inactive												inactive	25	Dose-dependent effect	
CC(=O)OC[C@H]1O[C@@H](SSCc2cccc(CSS[C@@H]3O[C@H](COC(C)=O)[C@H](OC(C)=O)[C@H](OC(C)=O)[C@H]3OC(C)=O)c2)[C@H](OC(C)=O)[C@@H](OC(C)=O)[C@H]1OC(C)=O	60	41	>100	12	61	Active	54	92	Active	>100	42	54	> 100	15	> 100	77	>100	Active		Active	Activity (PBMC [26]): 30.9%; Activity (PBMC [27]): 31.2%; Activity (U-937 [28]): Dose-dependent effect; Activity (U-937 [29]): 3.1%; Activity (U-937 [30]): 4.2%; Activity (PBMC [31]): 7.4%; Activity (U-937 [32]): 91.2%; Activity (PBMC [33]): Non-toxic; Activity (U-937 [34]): 51%; Activity (PBMC [35]): 4.9%
CC(=O)OC[C@H]1O[C@@H](SSc2cccc(SS[C@@H]3O[C@H](COC(C)=O)[C@@H](OC(C)=O)[C@H](OC(C)=O)[C@H]3OC(C)=O)c2)[C@H](OC(C)=O)[C@@H](OC(C)=O)[C@@H]1OC(C)=O						Active															
CCc1c(CSS[C@@H]2O[C@H](COC(C)=O)[C@H](OC(C)=O)[C@H](OC(C)=O)[C@H]2OC(C)=O)c(CC)c(CSS[C@@H]2O[C@H](COC(C)=O)[C@H](OC(C)=O)[C@H](OC(C)=O)[C@H]2OC(C)=O)c(CC)c1CSS[C@@H]1O[C@H](COC(C)=O)[C@H](OC(C)=O)[C@H](OC(C)=O)[C@H]1OC(C)=O						inactive												inactive	25	Dose-dependent effect	
